Published values gathered from unrelated publications.
Protocols differ between the studies behind these lines.
Matrix: plasma

| SMILES | species | route | dose | setting | endpoint | value |
| --- | --- | --- | --- | --- | --- | --- |
| CC(C)c1nc(N(C)S(C)(=O)=O)nc(-c2ccc(F)cc2)c1/C=C/[C@@H](O)C[C@@H](O)CC(=O)O | human | oral | 10 mg |  | AUC | 60.3 ng·h/mL |
| COc1ccc(-c2c(Nc3ccccn3)[nH]c3c(C4=CCCCC4)c(-c4ccccc4)nn3c2=O)cc1 | human | oral | 200 mg once daily | multiple doses, steady state, patients | AUC(0-t) | 108000 ng·h/mL |
| CC(C)n1c(C2CCNCC2)nc2c([N+](=O)[O-])c(Br)c(Br)cc21 | human | oral | 150 mg | patients | AUC(0-t) | 2880 ng·h/mL |
| OC[C@H]1O[C@@H](c2cc(Cc3ccc(C4CC4)cc3)c(Cl)c3c2CCO3)[C@H](O)[C@@H](O)[C@@H]1O | human | oral | 0.3 mg | single dose, fasted | AUC(0-inf) | 33.3 ng·h/mL |
| COc1ccc2c(c1)CN(C(=O)CCN1CCC(Cc3ccccc3)CC1)CC[S@@+]2[O-] | male human | intravenous | 0.6 mg/kg | healthy volunteers | AUC(0-inf) | 3240 ng·h/mL |
| COc1ccc(F)cc1C(=O)NCc1ccc(-c2nn([C@@H](C)C(F)(F)F)c(N)c2C(N)=O)cc1 | human | oral | 200 mg | single dose, fasted | AUC(0-inf) | 90200 ng·h/mL |
| C=CC(=O)NC1CCN(c2ncc3ncnc(Nc4ccc(Oc5ccc6c(c5)ncn6C)c(C)c4)c3n2)CC1 | male human | oral | 60 mg | single dose, healthy volunteers | AUC(0-inf) | 14.2 µM·h |
| CC(C)c1nc(N(C)S(C)(=O)=O)nc(-c2ccc(F)cc2)c1/C=C/[C@@H](O)C[C@@H](O)CC(=O)O | human | oral | 10 mg | single dose, healthy volunteers | AUC(0-inf) | 36.7 ng·h/mL |
| CC(=O)N(C)[C@H]1CCN(C(=O)c2cnc3c(c2)C[C@](C)(c2ccc(F)cc2)N3)C1 | male human | oral | 30 mg | multiple doses, once daily | AUC(0-inf) | 3.99 µM·h |
| O=C(COc1ccc(Cl)cc1)NC12CC(c3nnc([C@H]4C[C@@H](OC(F)(F)F)C4)o3)(C1)C2 | human | oral | 145 mg | multiple doses, once daily, steady state, healthy volunteers | AUC | 141 µM·h |
